Reference: ChEMBL document CHEMBL1129329, “Structure-activity studies of 6-substituted decahydroisoquinoline-3-carboxylic acid AMPA receptor antagonists. 2. Effects of distal acid bioisosteric substitution, absolute stereochemical preferences, and in vivo activity” (J Med Chem, 1996)

How the values were obtained:
[1] = biological target: T1, Glutamate receptor ionotropic, AMPA (Rattus norvegicus) (UniProt P19491+P19492+P19493+P19490); assay: (§1) Binding affinity against Ionotropic glutamate receptor AMPA using [3H]AMPA 19755 radioligand; type: protein-complex assay; conditions: concentration not given here
Procedure, shortened: (§2)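 Displacement of radioligand binding in rat cortical tissue: [3H]AMPA for AMPA sites, [3H]kainic acid for kainate sites. Assays run in triplicate unless otherwise indicated; some IC50 values come from a single assay.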

[2] = biological target: Glutamate receptor ionotropic, kainate; assay: Binding affinity against Ionotropic glutamate receptor kainate using [3H]-Kainic acid 19755 radioligand; type: protein-complex assay; procedure, shortened: as §2
[3] = biological target: Glutamate receptor ionotropic, kainate; assay: Antagonism at Ionotropic glutamate receptor kainate by inhibition of depolarizations induced by 10 uM kainic acid in rat cortical slice preparation.; type: functional
[4] = biological target: Glutamate NMDA receptor; assay: Antagonism at NMDA receptor by inhibition of depolarizations induced by 40 uM NMDA in rat cortical slice preparation.; type: functional
[5] = biological target: Glutamate NMDA receptor; assay: Affinity of [3H]-CGS- 19755 radioligand to rat N-methyl-D-aspartate (NMDA) receptor; type: protein-complex assay
[6] = biological target: T1, Glutamate receptor ionotropic, AMPA (Rattus norvegicus); assay: Compound was tested for AMPA receptor antagonistic activity by measuring its ability to inhibit depolarizations induced by 40 uM AMPA in rat cortical slice preparation at 100 uM; type: functional
[7] = biological target: Glutamate receptor ionotropic, kainate; assay: Compound was tested for Ionotropic glutamate receptor kainate antagonistic activity by measuring its ability to inhibit depolarizations induced by 10 uM kainic acid in rat cortical slice preparation.; type: functional
[8] = biological target: T2, Glutamate receptor ionotropic, AMPA (Rattus norvegicus, UniProt P19490+P19491+P19492+P19493); assay: as §1; type: protein-complex assay
[9] = biological target: Glutamate NMDA receptor; assay: Compound was tested for NMDA receptor antagonistic activity by measuring its ability to inhibit depolarizations induced by 40 uM NMDA in rat cortical slice preparation.; type: functional
[10] = biological target: T2, Glutamate receptor ionotropic, AMPA; assay: Compound was tested for Ionotropic glutamate receptor AMPA antagonistic activity by measuring its ability to inhibit depolarizations induced by 40 uM AMPA in rat cortical slice preparation.; type: functional
[11] = biological target: T2, Glutamate receptor ionotropic, AMPA; assay: Antagonism at AMPA receptor by inhibition of depolarizations induced by 40 uM AMPA in rat cortical slice preparation.; type: functional
[12] = test system: Mus musculus; assay: Effective dose to block maximal electroshock-induced convulsions in mice, administered intraperitoneally; type: functional; conditions: ip
[13] = test system: Mus musculus; assay: Effective dose to block ATPA-induced muscle rigidity in mice at a dose of 30mg/kg, administered intravenously; type: functional; conditions: iv
Procedure, shortened: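 Mice given test agent ip 30 min before iv challenge with ATPA (30 mg/kg), a systemic AMPA agonist that produces characteristic muscle rigidity.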

[14] = test system: Mus musculus; assay: Effective dose to block lethality induced by 200 mg/kg ip dose of NMDA; type: functional; conditions: route intraperitoneal
Procedure, shortened: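 Mice dosed ip 30 min before a 200 mg/kg ip NMDA challenge; protection from lethality recorded and ED50 (mg/kg, ip) derived.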

[15] = biological target: Glutamate receptor ionotropic, AMPA (Rattus norvegicus, UniProt P19491+P19492+P19493+P19490); assay: Compound was tested for AMPA receptor antagonistic activity by measuring its ability to inhibit depolarizations induced by 40 uM AMPA in rat cortical slice preparation; agonist; type: functional
[16] = test system: Mus musculus; assay: (§3) Effective dose to produce neurological impairments in mice using the horizontal screen assay, administered intraperitoneally; type: functional; conditions: ip
Procedure, shortened: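 Mice dosed ip 30 min beforehand are placed on a horizontal screen, which is then turned upside down. Unimpaired mice climb back to the top within 2 min.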

[17] = test system: Mus musculus; assay: Effective dose to block ATPA-induced muscle rigidity in mice at a dose of 30 mg/kg administered intraperitoneally; conditions: ip
[18] = test system: Mus musculus; assay: as §3; type: functional; conditions: ip; remark: listed apart in the source
Procedure, shortened: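 Mice dosed intraperitoneally 30 min before testing were placed on a horizontal screen, which was then turned upside down. Unimpaired mice climb back to the top within 2 min; failure indicates neurological impairment. This was done before MES testing.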

[19] = biological target: T2, Glutamate receptor ionotropic, AMPA; assay: Compound was tested for AMPA receptor antagonistic activity by measuring its ability to inhibit depolarizations induced by 10 uM quisqualic acid in rat cortical slice preparation.; type: functional
[20] = test system: Mus musculus; assay: Minimum effective dose to block the lethality induced by 200 mg/kg ip dose of NMDA; type: functional; conditions: route intraperitoneal
Procedure, shortened: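 Mice dosed ip 30 min before a 200 mg/kg ip NMDA challenge. Minimum effective dose is the lowest dose giving greater than 50% protection from lethality among all mice tested.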

Sequence of Glutamate receptor ionotropic, AMPA (Rattus norvegicus, UniProt P19491+P19492+P19493+P19490) (P19491 whole entry): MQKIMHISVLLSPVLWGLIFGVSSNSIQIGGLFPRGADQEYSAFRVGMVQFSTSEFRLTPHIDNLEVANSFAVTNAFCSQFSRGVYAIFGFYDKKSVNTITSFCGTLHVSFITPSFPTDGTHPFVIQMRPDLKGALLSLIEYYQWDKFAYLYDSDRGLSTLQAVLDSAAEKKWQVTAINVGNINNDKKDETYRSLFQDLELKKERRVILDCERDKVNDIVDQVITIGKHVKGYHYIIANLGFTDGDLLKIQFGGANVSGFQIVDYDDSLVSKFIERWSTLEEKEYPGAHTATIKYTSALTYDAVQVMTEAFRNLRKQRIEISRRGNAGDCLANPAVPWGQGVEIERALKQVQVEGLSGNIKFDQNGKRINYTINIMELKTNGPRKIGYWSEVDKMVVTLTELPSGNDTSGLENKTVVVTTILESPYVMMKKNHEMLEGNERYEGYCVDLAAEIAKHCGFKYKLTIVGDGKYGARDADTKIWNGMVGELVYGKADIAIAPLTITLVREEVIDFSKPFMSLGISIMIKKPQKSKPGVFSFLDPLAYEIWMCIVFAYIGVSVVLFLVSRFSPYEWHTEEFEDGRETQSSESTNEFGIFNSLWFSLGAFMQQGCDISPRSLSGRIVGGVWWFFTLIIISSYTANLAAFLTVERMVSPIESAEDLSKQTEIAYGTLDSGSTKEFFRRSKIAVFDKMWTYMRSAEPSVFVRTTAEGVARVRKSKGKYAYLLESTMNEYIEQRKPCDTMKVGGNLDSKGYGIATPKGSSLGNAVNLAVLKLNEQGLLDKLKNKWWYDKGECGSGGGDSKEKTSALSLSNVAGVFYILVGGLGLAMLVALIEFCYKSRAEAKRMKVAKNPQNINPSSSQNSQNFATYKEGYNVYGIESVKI
Sequence of Glutamate receptor ionotropic, AMPA (Rattus norvegicus, UniProt P19491+P19492+P19493+P19490) (P19492 whole entry): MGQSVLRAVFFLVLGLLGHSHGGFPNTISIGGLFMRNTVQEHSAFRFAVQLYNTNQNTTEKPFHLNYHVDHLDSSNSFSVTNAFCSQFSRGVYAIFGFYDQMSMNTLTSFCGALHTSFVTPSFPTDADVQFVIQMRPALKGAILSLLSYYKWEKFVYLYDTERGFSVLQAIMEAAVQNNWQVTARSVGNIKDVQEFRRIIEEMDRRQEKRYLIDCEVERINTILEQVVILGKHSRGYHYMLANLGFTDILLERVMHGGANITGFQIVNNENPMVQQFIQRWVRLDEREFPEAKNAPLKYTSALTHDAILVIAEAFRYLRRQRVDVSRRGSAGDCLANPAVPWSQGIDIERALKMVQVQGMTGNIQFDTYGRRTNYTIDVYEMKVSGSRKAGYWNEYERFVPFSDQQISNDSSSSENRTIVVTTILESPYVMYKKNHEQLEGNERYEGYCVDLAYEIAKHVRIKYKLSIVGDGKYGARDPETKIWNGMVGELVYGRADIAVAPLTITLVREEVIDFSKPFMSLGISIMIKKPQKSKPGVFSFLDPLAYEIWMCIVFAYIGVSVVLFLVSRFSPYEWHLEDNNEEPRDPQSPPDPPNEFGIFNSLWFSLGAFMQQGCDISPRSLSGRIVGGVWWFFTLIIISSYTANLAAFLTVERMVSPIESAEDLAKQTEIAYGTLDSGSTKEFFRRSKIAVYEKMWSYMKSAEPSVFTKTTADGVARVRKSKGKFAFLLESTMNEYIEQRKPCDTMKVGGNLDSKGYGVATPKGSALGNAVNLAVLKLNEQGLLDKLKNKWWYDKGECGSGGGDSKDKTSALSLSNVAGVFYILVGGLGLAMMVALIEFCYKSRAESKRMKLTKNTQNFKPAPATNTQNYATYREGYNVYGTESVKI
Sequence of Glutamate receptor ionotropic, AMPA (Rattus norvegicus, UniProt P19491+P19492+P19493+P19490) (P19493 whole entry): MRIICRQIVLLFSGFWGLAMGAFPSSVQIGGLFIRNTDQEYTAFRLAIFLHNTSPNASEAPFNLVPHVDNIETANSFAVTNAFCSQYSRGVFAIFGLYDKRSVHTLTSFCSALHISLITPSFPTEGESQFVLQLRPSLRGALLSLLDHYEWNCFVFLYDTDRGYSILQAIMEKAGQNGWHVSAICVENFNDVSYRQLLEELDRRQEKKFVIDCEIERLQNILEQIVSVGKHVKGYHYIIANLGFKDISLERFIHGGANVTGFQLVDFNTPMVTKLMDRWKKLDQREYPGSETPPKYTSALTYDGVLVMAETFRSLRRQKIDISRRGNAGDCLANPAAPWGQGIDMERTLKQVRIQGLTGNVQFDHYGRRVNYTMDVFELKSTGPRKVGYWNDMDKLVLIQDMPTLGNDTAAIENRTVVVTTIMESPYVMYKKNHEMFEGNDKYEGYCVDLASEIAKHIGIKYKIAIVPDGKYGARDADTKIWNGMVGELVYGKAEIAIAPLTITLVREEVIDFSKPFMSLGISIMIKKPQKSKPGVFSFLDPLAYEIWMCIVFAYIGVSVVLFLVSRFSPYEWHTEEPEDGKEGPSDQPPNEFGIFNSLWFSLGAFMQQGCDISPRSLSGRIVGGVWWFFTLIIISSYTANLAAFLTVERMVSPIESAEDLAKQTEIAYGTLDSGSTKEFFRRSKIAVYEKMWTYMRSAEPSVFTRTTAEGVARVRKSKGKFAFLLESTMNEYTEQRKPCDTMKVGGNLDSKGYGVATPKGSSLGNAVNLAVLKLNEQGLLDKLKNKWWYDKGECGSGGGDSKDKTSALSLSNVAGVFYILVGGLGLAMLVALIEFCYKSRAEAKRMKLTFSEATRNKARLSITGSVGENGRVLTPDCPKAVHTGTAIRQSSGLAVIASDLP
Sequence of Glutamate receptor ionotropic, AMPA (Rattus norvegicus, UniProt P19491+P19492+P19493+P19490) (P19490 whole entry): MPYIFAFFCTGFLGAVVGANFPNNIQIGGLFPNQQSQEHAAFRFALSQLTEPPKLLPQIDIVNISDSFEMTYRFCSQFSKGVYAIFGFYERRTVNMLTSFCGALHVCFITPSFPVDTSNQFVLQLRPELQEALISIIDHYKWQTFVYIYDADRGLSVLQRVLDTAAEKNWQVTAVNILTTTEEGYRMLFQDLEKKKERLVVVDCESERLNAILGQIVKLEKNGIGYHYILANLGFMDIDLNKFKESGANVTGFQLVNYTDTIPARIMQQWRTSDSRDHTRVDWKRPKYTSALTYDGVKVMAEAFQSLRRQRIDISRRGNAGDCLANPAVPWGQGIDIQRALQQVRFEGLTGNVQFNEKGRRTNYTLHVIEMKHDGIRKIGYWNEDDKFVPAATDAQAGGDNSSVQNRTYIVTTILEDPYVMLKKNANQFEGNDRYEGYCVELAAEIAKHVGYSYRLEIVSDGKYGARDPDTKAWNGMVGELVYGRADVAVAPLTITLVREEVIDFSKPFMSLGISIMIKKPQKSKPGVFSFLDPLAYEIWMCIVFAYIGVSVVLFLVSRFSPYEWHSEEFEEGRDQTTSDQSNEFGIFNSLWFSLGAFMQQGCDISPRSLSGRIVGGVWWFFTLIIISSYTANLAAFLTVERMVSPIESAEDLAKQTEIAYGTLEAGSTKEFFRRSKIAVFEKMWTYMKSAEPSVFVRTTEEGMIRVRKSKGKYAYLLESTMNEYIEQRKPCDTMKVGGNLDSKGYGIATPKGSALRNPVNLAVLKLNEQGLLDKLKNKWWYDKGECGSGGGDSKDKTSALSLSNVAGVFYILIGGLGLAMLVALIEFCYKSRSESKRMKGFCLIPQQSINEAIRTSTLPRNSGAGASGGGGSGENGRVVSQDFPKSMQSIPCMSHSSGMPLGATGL

SMILES | IC50 [2] | IC50 [3] | IC50 [4] | IC50 [5] | IC50 [8] | ED50 [12] | other results
O=C(O)[C@@H]1C[C@H]2C[C@@H](Cn3nnc(S)n3)CC[C@H]2CN1 (racemic) | > 100 µM | > 100 µM | > 100 µM | > 10 µM | – | – | inhibition [1]: 57.9%; inhibition [6]: 55%
O=C(O)[C@H]1C[C@@H]2C[C@H](CSc3nn[nH]n3)CC[C@@H]2CN1 | > 100 µM | – | – | > 10 µM | 22.1 µM | – | IC50 [7]: > 31.6 µM; IC50 [9]: > 100 µM; IC50 [10]: 19.8 µM
O=C(CC[C@H]1CC[C@H]2CN[C@H](C(=O)O)C[C@H]2C1)Nc1nn[nH]n1 | > 100 µM | 71 µM | 84 µM | > 100 µM | 72.6 µM | – | IC50 [11]: 19 µM
O=C(O)[C@@H]1C[C@H]2C[C@@H](c3nnn[nH]3)CC[C@H]2CN1 | – | – | – | – | – | 24.1 mg/kg | ED50 [13]: 44.5 mg/kg; ED50 [14]: 19.4 mg/kg
O=C(O)[C@@H]1C[C@H]2C[C@@H](Cn3nnnc3S)CC[C@H]2CN1 (racemic) | 16.7 µM | – | – | > 10 µM | 12.9 µM | – | IC50 [15]: Agonist
O=C(O)[C@H]1C[C@@H]2C[C@@H](CSc3nn[nH]n3)CC[C@@H]2CN1 | 27.9 µM | – | – | > 100 µM | 17.8 µM | – | IC50 [7]: 29.1 µM; IC50 [9]: > 100 µM; IC50 [10]: 9 µM
O=C(O)[C@@H]1C[C@H]2C[C@@H](CSc3nn[nH]n3)CC[C@H]2CN1 | 15.7 µM | – | – | 18.1 µM | 0.6 µM | 8.5 mg/kg | ED50 [16]: 20.1 mg/kg; IC50 [7]: > 31.6 µM; ED50 [17]: 8.1 mg/kg; IC50 [9]: 22.9 µM; IC50 [10]: 1.4 µM
O=C(O)CC[C@@H]1CC[C@H]2CN[C@H](C(=O)O)C[C@H]2C1 | > 100 µM | > 100 µM | > 100 µM | > 100 µM | > 100 µM | – | IC50 [11]: > 100 µM
O=C(O)[C@@H]1C[C@H]2C[C@@H](CSc3nc[nH]n3)CC[C@H]2CN1 | > 10 µM | – | – | > 10 µM | > 10 µM | – | IC50 [7]: > 100 µM; IC50 [9]: > 100 µM; IC50 [10]: 68.8 µM
O=C(O)CC[C@H]1CC[C@H]2CN[C@H](C(=O)O)C[C@H]2C1 | > 100 µM | > 100 µM | 57 µM | 43.9 µM | 27.8 µM | > 100 mg/kg | ED50 [17]: > 100 mg/kg; ED50 [18]: > 100 mg/kg; IC50 [19]: 42 µM
O=C(O)[C@@H]1C[C@H]2C[C@@H](CCS(=O)(=O)O)CC[C@H]2CN1 | > 100 µM | 100 µM | > 100 µM | 61.8 µM | 11.6 µM | – | IC50 [11]: 31.4 µM
O=C(O)[C@@H]1C[C@H]2C[C@@H](CS(=O)(=O)c3nnc[nH]3)CC[C@H]2CN1 (stereo in doubt; 36) | – | 10 µM | > 100 µM | – | 1.7 µM | 9.5 mg/kg | IC50 [11]: 2.16 µM; ED50 [18]: 25.2 mg/kg
O=C(O)[C@@H]1C[C@H]2C[C@@H](CCCc3nnn[nH]3)CC[C@H]2CN1 | – | – | – | – | – | > 100 mg/kg | ED50 [17]: > 100 mg/kg; ED50 [18]: > 100 mg/kg
O=C(O)[C@@H]1C[C@H]2C[C@@H](OCc3nn[nH]n3)CC[C@H]2CN1 | – | – | – | – | – | 24.7 mg/kg | ED50 [20]: 80 mg/kg; ED50 [17]: 30.6 mg/kg; ED50 [18]: 21 mg/kg
CCOC(=O)[C@@H]1C[C@H]2C[C@@H](CCP(=O)(OCC)OCC)CC[C@H]2CN1C(=O)OC | – | > 100 µM | > 100 µM | > 100 µM | > 100 µM | – | IC50 [11]: > 100 µM
O=C(O)[C@H]1C[C@@H]2C[C@H](CS(=O)(=O)c3nc[nH]n3)CC[C@@H]2CN1 | > 100 µM | – | – | 60.9 µM | 23.6 µM | – | –
O=C(O)[C@@H]1C[C@H]2C[C@H](CSc3nn[nH]n3)CC[C@H]2CN1 (stereo in doubt; (+/-)28) | 37.3 µM | – | – | 47.9 µM | 4.9 µM | – | IC50 [9]: > 100 µM; IC50 [10]: 6.1 µM
